According to ChEMBL document CHEMBL2331546, “The structure of anthracycline derivatives determines their subcellular localization and cytotoxic activity” (ACS Med Chem Lett, 2013):
Activity calls are given as the source filed them. The rule behind the calls is not given here.

How the values were obtained:
[1] = Cellular uptake in mouse DA-3 cell cytoplasm at 10 uM after 30 mins by confocal microscopic analysis; type: ADME, cell-based; conditions: da-3, 0.5 h
[2] = (§1) Cytotoxicity against mouse DA-3 cells assessed as reduction in cell viability at 20 uM after 180 mins by XTT assay relative to control; type: functional
Outline: (§2)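 DA3 cells incubated with 20 μM anthracycline; XTT viability measured after 60, 120 and 180 min of incubation; percentage cell death expressed relative to untreated control cells (set as 100% viability).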

[3] = Cellular uptake in mouse DA-3 cell mitochondria at 10 uM after 30 mins by mitotracker red staining-based confocal microscopic analysis; type: ADME; conditions: da-3, 0.5 h
[4] = Cellular uptake in mouse DA-3 cell lysosome at 10 uM after 30 mins by LysoTracker red staining-based confocal microscopic analysis relative to control; type: ADME; conditions: da-3, 0.5 h
[5] = Cytotoxicity against mouse DA-3 cells after 24 hrs by XTT assay; type: functional, cell-based; conditions: DA-3, 24 h
Outline: (§3)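 Cells seeded at ~5 × 10^3 per well, exposed to drug at concentrations up to 60 μM for 24 h; viability read by XTT assay and IC50 values derived.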

MCF7 = assay: Cytotoxicity against human MCF7 cells after 24 hrs by XTT assay; type: functional, cell-based; conditions: MCF7, 24 h; outline: as §3
[6] = Displacement of YOYO1 from phage lambda DNA by FID assay; set-up: species or system Enterobacteria phage lambda
Outline: (§4)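 Run at 37 °C; each well held 500 ng phage lambda DNA (48 Kb) with either SYBR safe (final dilution 1:10000) or YOYO-1 (one dye molecule per 40 base pairs) and test compound at up to 40 μM; dye fluorescence displacement gave IC50.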

SK-OV-3 = assay: Cytotoxicity against human SKOV3 cells after 24 hrs by XTT assay; type: functional, cell-based; conditions: SK-OV-3, 24 h; outline: as §3
[7] = Displacement of SYBR from phage lambda DNA by FID assay; set-up: species or system Enterobacteria phage lambda; outline: as §4
[8] = Cellular uptake in mouse DA-3 cell nucleus at 10 uM after 30 mins by DRAQ5 deep red staining-based confocal microscopic analysis relative to control; type: ADME; conditions: da-3, 0.5 h
DA-3 [9] = assay: Cytotoxicity against mouse DA-3 cells assessed as reduction in cell viability at 20 uM after 60 mins by XTT assay; type: functional, cell-based; outline: as §2
[10] = Cytotoxicity against human ES2 cells after 24 hrs by XTT assay; type: functional, cell-based; conditions: ES-2, 24 h; outline: as §3
[11] = Cellular uptake in mouse DA-3 cell lysosome at 10 uM after 30 mins by LysoTracker green staining-based confocal microscopic analysis relative to control; type: ADME; conditions: da-3, 0.5 h
[12] = test system: Enterobacteria phage lambda; assay: Ratio of idarubicin IC50 to compound IC50 for displacement of YOYO1 from phage lambda DNA
DA-3 [13] = assay: as §1; type: functional; outline: as §2
[14] = Cellular uptake in mouse DA-3 cell nucleus at 10 uM after 10 hrs by DRAQ5 deep red staining-based confocal microscopic analysis; type: ADME; conditions: da-3, 10 h
[15] = Cellular uptake in mouse DA-3 cell mitochondria at 10 uM after 10 hrs by mitotracker red staining-based confocal microscopic analysis; type: ADME; conditions: da-3, 10 h
[16] = Cellular uptake in mouse DA-3 cell lysosome at 10 uM after 10 hrs by LysoTracker green staining-based confocal microscopic analysis; type: ADME; conditions: da-3, 10 h
[17] = Cytotoxicity against mouse DA-3 cells assessed as reduction in cell viability at 20 uM after 6 hrs by XTT assay relative to control; type: functional
DA-3 [18] = assay: Cytotoxicity against mouse DA-3 cells assessed as reduction in cell viability at 20 uM by XTT assay; type: functional, cell-based; outline: as §2
[19] = test system: Enterobacteria phage lambda; assay: Ratio of doxorubicin IC50 to compound IC50 for displacement of SYBR from phage lambda DNA
[20] = test system: Enterobacteria phage lambda; assay: Ratio of idarubicin IC50 to compound IC50 for displacement of SYBR from phage lambda DNA

| Drug uptake [1] | Drug uptake [3] | Drug uptake [4] [%] | IC50 [6] [µM] | IC50 [7] [µM] | Drug uptake [8] | Drug uptake [11] [%] | Ratio IC50 [12] | SMILES | Activity [2] [%] | IC50 [5] [µM] | IC50 (MCF7) [µM] | IC50 (SK-OV-3) [µM] | Activity (DA-3 [9]) | IC50 [10] [µM] | also measured |
| --- | --- | --- | --- | --- | --- | --- | --- | --- | --- | --- | --- | --- | --- | --- | --- |
| Active | Not Active | 67.12 | > 40 | > 40 | Not Active |  |  | C[C@@H]1O[C@@H](OCc2cc(O)c3c(c2)C(=O)c2cccc(O)c2C3=O)C[C@H](N)[C@H]1O | 100 | 7.9 | 23.6 | 11.1 | Active | 6.8 |  |
|  | Not Active |  | 1.97 | 0.89 |  | 83.2 | 3 | CC(=O)[C@]1(O)Cc2c(O)c3c(c(O)c2[C@@H](O[C@H]2C[C@H](N)[C@H](O)[C@H](C)O2)C1)C(=O)c1ccccc1C3=O [IDARUBICIN] |  | 2.3 | 7.3 | 4.5 |  | 3.2 | Activity (DA-3 [18]): Active; Ratio IC50 [19]: 5; Ratio IC50 [20]: 5 |

The next lines start with the compound.

| SMILES | Drug uptake [1] | Drug uptake [3] | Drug uptake [4] [%] | IC50 [6] [µM] | IC50 [7] [µM] | Drug uptake [8] | Drug uptake [11] [%] | Ratio IC50 [12] | Activity [2] [%] | IC50 [5] [µM] | IC50 (MCF7) [µM] | IC50 (SK-OV-3) [µM] | Activity (DA-3 [9]) | IC50 [10] [µM] | also measured |
| --- | --- | --- | --- | --- | --- | --- | --- | --- | --- | --- | --- | --- | --- | --- | --- |
| Cc1c(O)c2c(c(O)c1CO[C@H]1C[C@H](N)[C@@H](O)[C@H](C)O1)C(=O)c1ccccc1C2=O | Active | Not Active | 84.48 | > 40 | > 40 | Not Active |  |  |  | 17.5 | 17.2 | 16.3 |  | 17.7 |  |
| COc1cccc2c1C(=O)c1c(O)c3c(c(O)c1C2=O)C[C@@](O)(C(C)=O)C[C@@H]3O[C@H]1C[C@H](N)[C@H](O)[C@H](C)O1 [DAUNORUBICIN] |  |  |  | 0.84 | 0.14 | Not Active | 83.19 |  | 80 | 1.9 | 33.9 | 20.6 | Active | 25.5 |  |
| COc1cccc2c1C(=O)c1c(O)c3c(c(O)c1C2=O)C[C@@](O)(C(=O)CO)C[C@@H]3O[C@H]1C[C@H](N)[C@H](O)[C@H](C)O1 [DOXORUBICIN] |  | Not Active |  | 0.6 | 0.73 | 41.43% | 27.55 | 3 |  | 4 | > 60 | 55.7 |  | > 60 | Activity (DA-3 [13]): inactive; Drug uptake [14]: Active; Drug uptake [15]: Active; Drug uptake [16]: Active; Activity [17]: 12% |
